High-throughput results from PubChem BioAssay.
AI-2 QS modul = Vibrio harveyi AI-2 quorum sensing modulation | Vibrio harveyi JMH597 AI-2 luminescence/OD600 ratio, 9 h; active compounds read low; strain lacks LuxN and CqsS sensors; 0 = neutral-control median | AID 2094 | 300,000 tested, 0.4% active | activity change, % at 7.5 µM; in the data active = activity change below about -75%, passing the limit was not always enough; inconclusive = no clear call, values can overlap the other calls;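 note: luminescence divided by OD600 gain over 9 h not by final OD600 alone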
T cruzi repl = T. cruzi replication inhibition. T. cruzi beta-gal in NIH3T3, luminescence, 90 h. inhibition, % (test concentration not listed). 300,000 tested, 1.4% active;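 active = mean inhibition across valid replicates above about 55%, limit read from the data; inconclusive = mean below that limit but half or more replicates reach it; inactive = mean below it, under half of replicates reach it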;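 note: signal also drops with host cell toxicity which is not excluded here; 0% = plate median of DMSO wells and 100% = zero luminescence signal; higher percent means less beta-gal luminescence so fewer parasites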
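System: NIH/3T3 fibroblasts plus reporter T. cruzi. Medium: DMEM plus 2% FBS. Probe or stimulus: 5000 reporter trypomastigotes per well. Compound: single 50 nL compound addition per well in DMSO. Incubation: co-culture of at least 90 h after 3 h attachment. Detection: GalScreen β-gal luminescence, detergent lysis, 60 min. Evaluation: parasite load inhibition, %.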
Yeast superoxide = yeast age-related superoxide inhibition as caloric restriction mimetic; S. cerevisiae aged cells, superoxide DHE fluorescence; active compounds read low; superoxide response (% of plate mean), % at 10 µM; 330,000 tested, 0.18% active; AID 2690;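 active = superoxide response under a set limit, about three screen SD below normal, cut at about 65% in these data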;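 note: yeast aged for seven days with compound at 30 °C before DHE staining; 100% = average MFI of all compound-treated wells on the plate with controls excluded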
V-ATPase pH = regulators of yeast V-ATPase proton transport; 350,000 tested, 0.37% active; AID 504577; response, % at 10 µM; S. cerevisiae, pHLuorin cytosolic pH fluorescence; in the data active = response mostly above about 7.3%, no sharp cut-off; inactive = mostly below about 5.4%; note: actives read high
CendR NRP1 mod = alters CendR peptide binding to human NRP-1. inhibition, % at 25 µM. FAM-RPARPAR peptide binding to NRP-1, fluorescence polarization. 360,000 tested, 0.85% active. O14786;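 active = inhibition or corrected inhibition above about 18%, plus a signal ratio from 0.5 to 1.5, limit read from the data, passing the limit was not always enough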
HIF act = HIF pathway transcriptional activation; U2OS HRE-luciferase reporter, luminescence; normalized: DMSO 0%, desferrioxamine 100%; activation, % at 7.5 µM (by protocol); 300,000 tested, 0.32% active;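 active = mean activation of at least 10% of the iron chelator positive control signal, with at least half of replicates also reaching 10%; inconclusive = mean and replicate majority disagree about reaching 10%; inactive = mean and most replicates under 10%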
* = called active by the depositor; u = inconclusive; x = not tested or not shown. Shown are actives, neighbours in structure and some others; about 3% of the full set was active somewhere.

SMILES	AI-2 QS modul	T cruzi repl	Yeast superoxide	V-ATPase pH	CendR NRP1 mod	HIF act
CCOC(=O)c1c(NC(=O)C(c2ccccc2)c2ccccc2)sc2c1C1CCN2CC1	24.2	54.8*	79.2	-3.9	0.1	-0.3
COC(=O)C1=C(N)Oc2c(c(=O)oc3ccccc23)C1c1cccnc1 (stereo not drawn)	-6.9	-9.0	94.5	27.1*	12.0	-0.2
C[C@]12CCC3C(CC[C@H]4C[C@@H](O)CC[C@]34C)C1C[C@@H](Br)[C@@H]2O (stereo partly drawn)	x	x	100.8	x	x	x
O=[N+]([O-])c1cccc(O)c1	x	x	88.8	-1.1	3.4	x
FC(F)(F)c1ccc(CNCCc2ccc3c(c2)OCO3)cc1	33.9	55.3*	86.8	3.4	7.3	-0.4
N#CC(CCN1CCOCC1)(c1ccccc1)c1ccccc1	-1.5	-4.8	109.5	-2.3	8.8	2.5
CN1CC(C(=O)c2ccc(F)cc2)C(c2c(F)cccc2Cl)C1 (stereo not drawn)	1.8	18.4	111.2	-4.1	-18.6	-0.7
CCn1nc(/C=C/c2ccccc2)nc2c(=O)n(C)c(=O)nc1-2	u	60.2*	x	-0.7	26.9*	-2.8
O=C1NC(=O)N(Cc2ccc(F)cc2)C(=O)/C1=C\c1ccc([N+](=O)[O-])s1	24.0	22.1	114.3	101.2*	-68.1	-1.6
CC(=O)c1ccc2c(c1)C1C(Cl)C(Sc3ccccc3[N+](=O)[O-])CC1C(C(=O)O)N2 (stereo not drawn)	x	x	93.6	3.9	31.2*	x
CC(=O)OC(C)(C)/C=C/C(=O)C(C)(O)C1[C@H](O)C[C@@]2(C)C3CC=C4C(CC[C@@H](O)C4(C)C)[C@]3(CO)C(=O)C[C@]12C (stereo partly drawn)	27.2	55.9*	103.2	-2.5	3.9	-3.5
Cn1c(=O)[nH]c2nncnc2c1=O	41.6	-3.9	59.5*	-2.1	1.6	-0.4
C[C@]12CCC3[C@@H](CC[C@H]4C[C@@H](O)CC[C@]34C)C1CCC2=O (stereo partly drawn)	8.2	5.9	80.8	1.6	1.2	0.7
c1ccc(-c2ccc(-c3n(-c4ccccn4)c4ccccc4[n+]3-c3ccccn3)cc2)cc1	19.2	59.9*	x	-2.1	2.3	0.4
CN1CCN(C(=O)Cc2nc3ccccc3[nH]2)CC1	15.1	14.8	89.2	4.0	6.7	x
CC1=C(C)CC2(C(=O)NC(=O)NC2=O)C(C)C1 (stereo not drawn)	x	x	x	3.9	-1.3	x
O=C(Nc1ccccc1)c1c(O)[nH]c(=O)[nH]c1=O	11.5	-10.3	98.5	-0.5	8.2	-0.6
N=c1c2c(n(Cc3ccc(Cl)cc3Cl)c3c1CCC3)CCCC2	-5.2	51.1	80.1	12.5*	-2.5	0.3
O=[N+]([O-])c1ccc(N2CCNCC2)cc1N1CCCCCC1	-4.8	6.7	141.0	0.0	3.3	-0.1
CN1Cc2c(c(C#N)c(N)n(C)c2=S)CC1(C)C	14.0	-8.7	95.4	-4.1	42.6	0.6
CN(C)CC#CCC(O)(c1ccccc1)C1CCCC1 (stereo not drawn)	27.0	66.9*	93.5	0.0	1.0	-0.1
NP(=O)(OCC(F)(F)F)Oc1ccc(Cl)cc1 (stereo not drawn)	9.6	-9.0	99.0	-8.6	3.5	-0.6
O=C1/C(=C/c2cccnc2)N2CCC1CC2	19.3	-1.1	82.6	-2.5	8.9	-0.4
CC[n+]1c(-c2ccccc2)c2cc(N)ccc2c2ccc(N)cc21	x	x	x	-1.2	46.9*	x
Cc1cc(-c2ccccc2)cc(-c2ccccc2)[n+]1CCc1ccccc1	11.0	58.7*	95.2	-0.2	3.8	0.9
CCN(C(=O)Oc1ccccc1)c1ccc(C(O)(C(=O)OC)C(F)(F)F)cc1 (stereo not drawn)	29.5	-3.4	85.9	-3.1	-1.3	-0.4
Cc1cc(/C=C2\C(=O)NC(=O)N(c3ccc(Br)cc3)C2=O)c(C)n1-c1cc(C(=O)O)cc(C(=O)O)c1	8.5	-9.5	116.5	3.2	-136.4	0.7
